From PubChem BioAssay
A selection: hits, their analogues and other compounds. The true share with any hit is near 2%.
APJ antag = antagonists of human apelin receptor APJ, primary screen, CHO-K1 cells, beta-arrestin complementation, luminescence; 0.32% of 330,000 active; inhibition, % at 20 µM; AID 2521, 2010; P35414;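 active means inhibition above about 40% at 20 µM, limit read from the data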;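 further: cells challenged with 10 nM apelin-13 agonist together with compound; plate controls were apelin-13 plus DMSO wells for no effect and DMSO wells lacking apelin-13 for full effect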
Target sequence (P35414 whole entry, looked up): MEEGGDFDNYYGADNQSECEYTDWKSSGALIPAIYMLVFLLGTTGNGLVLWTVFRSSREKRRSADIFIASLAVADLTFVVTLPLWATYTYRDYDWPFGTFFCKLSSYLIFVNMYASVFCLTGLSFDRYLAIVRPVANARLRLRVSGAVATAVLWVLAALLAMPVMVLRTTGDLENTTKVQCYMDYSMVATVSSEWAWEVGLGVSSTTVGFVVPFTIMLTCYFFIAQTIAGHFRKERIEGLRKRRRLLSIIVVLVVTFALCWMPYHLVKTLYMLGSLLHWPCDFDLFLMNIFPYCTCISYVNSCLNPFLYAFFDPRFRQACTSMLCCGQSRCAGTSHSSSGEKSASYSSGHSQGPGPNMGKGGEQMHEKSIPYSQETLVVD
GAA850 FXN act = FXN promoter activators, primary screen, cell-based, luciferase luminescence, HEK293 lucGAA850; HEK293 lucGAA850 FXN promoter luciferase reporter, 24 h; percent of 10 µM SAHA response; activation, % at 6 µM; 0.56% of 360,000 active;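 active means activation above the average of all compounds screened plus 3 SD, cutoff fixed separately per campaign, cut at about 7.5% in these data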;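 further: 0% = DMSO wells and 100% = 10 µM SAHA wells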
CXCR6 block = CXCR6 receptor inhibitors, primary screen, cell-based, beta-arrestin, luminescence, CHO-K1 PathHunter, 1536-well | C-X-C chemokine receptor type 6 (Homo sapiens), O00574 | inhibition, % at 20 µM | 0.36% of 360,000 active | AID 602244, 2012; in the data active means inhibition above about 34%, passing the limit was not always enough;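 further: antagonist mode with CXCL16 agonist at 10 nM final; 0% = 10 nM CXCL16 with DMSO and 100% = unstimulated wells without agonist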
CCR6 antag = CCR6 receptor antagonists, primary screen, cell-based, CHO-K1, luminescence, beta-arrestin, uHTS; C-C chemokine receptor type 6 (Homo sapiens), P51684; CHO-K1 CCR6 PathHunter beta-arrestin, CCL20-stimulated; inhibition, % at 20 µM; 0.49% of 340,000 active; AID 493098, 2011;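 active means compounds whose inhibition of the agonist-driven luminescence signal at 20 µM reaches about 50%, limit read from the data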;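 further: cells stimulated with CCL20 at 14 nM final; plate controls were DMSO with CCL20 for no effect and DMSO without agonist for full effect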
EBI2 antag = EBI2 receptor antagonists, beta-arrestin recruitment, primary screen, cell-based, luminescence, 7a,25-OHC stimulation, uHTS; G-protein coupled receptor 183 (Homo sapiens), P32249; 7a,25-OHC stimulated; inhibition, % at 5 µM; 0.81% of 360,000 active; AID 651636, 2012; in the data active means inhibition above about 38%;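 further: enzyme fragment complementation signal reports receptor beta-arrestin coupling in cells; 0% = agonist plus DMSO wells and 100% = wells without agonist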
APJ agonist = agonists of human apelin receptor APJ, primary screen, CHO-K1 cells, PathHunter beta-arrestin, luminescence; P35414; 0% DMSO wells, 100% apelin; activation, % at 20 µM; 0.11% of 330,000 active; AID 2520, 2010;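 active means activation more than six SD over the plate average, tested at 20 µM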;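 further: 0% = DMSO alone and 100% = apelin-13 at 10 nM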
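Assay system: engineered CHO-K1 APJ arrestin reporter cells; Amount: 1000 CHO-K1 reporter cells seeded per well; Dosing: one dose, 20 µM compound, 1% DMSO; Times: compound stimulation 90 min at 25 °C, detection 60 min; Measured by: luminescent beta-gal fragment complementation, chemiluminescent substrate; Read-out: APJ–arrestin association signal; Controls: DMSO vs Apelin-13 10 nM.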
GAA30 counter = GAA30 FXN promoter activators, confirmation, counter-screen for GAA850 frataxin promoter activator project, cell-based, luminescence, HEK293, lucGAA30, triplicate; HEK293 lucGAA30 FXN promoter luciferase, 24 h; DMSO = 0%, 5 µM ipriflavone = 100%; shares compounds with GAA850 FXN act; 66% of 1,900 active; activation, % at 6 µM;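 active means mean activation above the mean of solvent-only control wells plus 3 SD, cut at about 22% in these data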;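 further: counterscreen of GAA850 promoter hits where activity marks nonselective or luminescence artifacts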
GAA850 confirm = FXN GAA850 promoter activators in reporter cells, confirmation, cell-based, luminescence, HEK293 lucGAA850, triplicate; shares compounds with GAA850 FXN act; HEK293 lucGAA850 FXN promoter luciferase reporter, 24 h; 100% = activation by SAHA; activation, % at 6 µM; 86% of 1,900 active;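 active means mean activation above a set limit taken from the primary screen, cut at about 8% in these data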;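 further: 0% = DMSO wells and 100% = 10 µM SAHA wells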
* hit, by the source's call; . = no result given.

SMILES	APJ antag	GAA850 FXN act	CXCR6 block	CCR6 antag	EBI2 antag	APJ agonist	GAA30 counter	GAA850 confirm
Cc1cccc(/C(N)=N/OC(=O)c2ccc3c(c2)OCO3)c1	-38	7.9*	-14	-19	1	8	105*	39*
Cc1ccc2nc(/C=C/c3cccc(F)c3)ccc2c1	2	9.5*	3	8	25	-4	101*	30*
COc1cc(OC)cc(-c2c(Sc3ccccc3)c3cc(-c4ccc(OC)c(F)c4)ccc3n2C)c1	.	.	-4	.	7	.	.	.
COc1cccc(/C=N/Nc2nc(Nc3ccccc3)nc(-n3nc(C)cc3C)n2)c1O	18	12*	57*	67*	66*	-9	-37	15*
Cc1ccc(/C=C2\SC(=S)N(CCC(=O)NNC(=O)c3cccc(O)c3)C2=O)cc1	-14	-1	-4	-2	-3	8	.	.
Cc1c(Cl)ccc2sc(NC(=O)c3ccco3)nc12	-5	7.7*	-6	3	-3	-1	105*	38*
CCCCN(CC)c1nc(-c2ccncc2)nc2ccccc12	-9	4	-4	6	-6	-1	.	.
N#Cc1ccc(Nc2nc(NCc3ccccc3)nc3ccsc23)cc1	.	9.5*	4	.	19	.	33*	13*
COc1ccc(-c2[nH]c(-c3ccc(Cl)cc3)nc2SCC(=O)Nc2nccs2)cc1	7	19*	-15	11	14	9	9	8.9*
COc1cc2c(cc1N)-c1ccc(N)cc1C2=O	.	9.4*	10	.	-9	.	118*	38*
COc1ccc(Nc2cc(Nc3cccc(OC)c3)ncn2)cc1	-13	7.8*	-10	7	10	-2	85*	26*
Nc1o[nH]c(=O)c1C1CCCCC1	.	1	-1	-9	6	.	.	.
COc1ccc2cc3cc(C(=O)N4CCCCC4C)oc3nc2c1 (centres undefined)	-1	8.0*	-3	16	13	4	122*	38*
CC(C)c1ccc(N(CC(=O)NCc2cccnc2)S(=O)(=O)c2ccccc2)cc1	-8	0	10	18	3	2	.	.
CC(=O)Nc1cccc(-c2ccnc3c2CC(C)(C(=O)NCc2ccc(F)c(F)c2)O3)c1 (centres undefined)	.	-4	-8	.	8	.	.	.
CCOC1=C2CN(S(=O)(=O)c3ccc(C)cc3)[C@H](c3ccccc3)C[C@H]2[C@H]2C(=O)N(c3ccccc3)C(=O)[C@H]2C1	.	.	-3	.	-2	.	.	.
CC1CN(C(=O)c2ccc(-c3cccc(C(F)(F)F)c3)o2)CC(C)O1 (centres undefined)	8	4	2	12	11	-4	.	.
O=C(NCC1CCCO1)c1cc(-c2ccccc2)on1 (centres undefined)	11	24*	-7	4	-9	5	157*	91*
[2H]C([2H])(CCOS(N)(=O)=O)c1ccccc1	-83	2	-3	-1	-11	0	.	.
O=C(NCc1cccnc1)C1Cc2c(-c3ccc(Cl)cc3)ccnc2O1 (centres undefined)	.	-6	-3	.	-2	.	.	.
COc1ccc(NC(=O)Cn2ncc(Cl)c(Cl)c2=O)cc1S(=O)(=O)N1CCOCC1	.	7.8*	-14	0	-6	.	-27	16*
C=CCOC(=O)C1=C(C)NC(C)=C(C(=O)OCC=C)C1c1cn(-c2ccccc2)nc1-c1ccco1	-2	13*	4	-4	-2	0	11	5
COc1ccc(CNC(=O)c2cccc(NC(=O)CC3SC(N4CCCCC4)=NC3=O)c2)cc1 (centres undefined)	1	1	-10	12	-8	-2	.	.
Cc1occc1-c1nnc(SCC(=O)NCCc2ccccc2)o1	4	4	6	5	5	-2	.	.
CC1=C([N+](=O)[O-])C(c2cccc(Br)c2)C2=C(N1)c1ccccc1C2=O (centres undefined)	-4	15*	14	44	2	-3	-13	35*
SMILES	APJ antag	GAA850 FXN act	CXCR6 block	CCR6 antag	EBI2 antag	APJ agonist	GAA30 counter	GAA850 confirm
O=C(NCc1ccco1)c1cc(-c2ccccc2)on1	-6	9.1*	-5	9	-4	-1	105*	37*
CC1(C(=O)Nc2nc3ccccc3s2)CC1(Br)Br (centres undefined)	.	11*	-4	14	-6	.	103*	36*
O=C1O/C(=C/c2ccccc2)c2ccccc21	1	0	12	16	-1	-1	.	.
COc1ccc(C2CC(c3ccc(OC)c(OC)c3)=NN2S(C)(=O)=O)cc1 (centres undefined)	7	8.2*	-2	5	-8	-6	105*	40*
CCOC(=O)N=Nc1c(O)n(CC(=O)OC)c2ccccc12	2	3	-2	12	4	-2	.	.
O=C(/C=C/c1ccc2c(c1)OCO2)N1CCCCC1	12	6	-4	8	21	-2	.	.
CC1(Cc2ccc(C(F)(F)F)o2)C(=O)Nc2cc(-c3ccc(F)cc3F)ccc21 (centres undefined)	.	9.2*	-13	.	-9	.	20	13*
O=C1[C@H]2[C@@H](c3ccc(F)cc3)N3C(=O)N(c4cccc(Cl)c4)C(=O)[C@@]3(Cc3ccccc3)[C@H]2C(=O)N1C1CCCCC1	-39	9.3*	-5	-6	-8	0	13	7
Cc1cc(C)cc(NC(=O)/C=C/c2ccc([N+](=O)[O-])s2)c1	.	8.7*	-4	-10	2	.	-29	18*
C[C@@]12C(=O)N(c3cccc(Cl)c3)C(=O)N1[C@H](c1ccc(Cl)cc1)[C@@H]1C(=O)N(C3CCCCC3)C(=O)[C@@H]12	-12	7	-9	-1	-5	6	.	.
O=C(Nc1ccccc1O)c1ccc(NS(=O)(=O)c2cccc3cccnc23)cc1	-30	20*	-4	6	-10	-3	56*	73*
CCN(CC)S(=O)(=O)c1ccc2oc(C(=O)NC(C)C)c(C)c2c1	0	1	-7	-3	1	-7	.	.
O=C1C=C(Nc2ccc(Cl)cc2)CC(c2ccco2)C1 (centres undefined)	13	-2	0	13	18	-3	.	.
Cc1cc(OC(C)C(=O)N(Cc2ccco2)C2CCS(=O)(=O)C2)ccc1Cl (centres undefined)	11	12*	-1	3	-1	-2	9	5
